Measurements published in ChEMBL document CHEMBL1142988 (J Med Chem, 2007).
Activity calls are given as the source filed them. The calls are words filed in the database; no cut-off is given here.

Key:
[1] = Antagonist activity at human recombinant GLUK5/GLUK6 expressed in HEK293 cells assessed as inhibition of glutamate-stimulated calcium influx by FLIPR assay; format: functional, cell-based
[2] = Antagonist activity at human recombinant GLUK6/GLUK2 expressed in HEK293 cells assessed as inhibition of glutamate-stimulated calcium influx by FLIPR assay; format: functional, cell-based
[3] = target: Glutamate receptor ionotropic, kainate 1 (Rattus norvegicus, UniProt P22756); assay: Activity at native GLUK5 kainate receptor assessed as antagonism of kainite-induced depolarization of neonatal non-anaesthetised rat dorsal root fibres
Glutamate receptor ionotropic, kainate 1, sequence (P22756 whole entry): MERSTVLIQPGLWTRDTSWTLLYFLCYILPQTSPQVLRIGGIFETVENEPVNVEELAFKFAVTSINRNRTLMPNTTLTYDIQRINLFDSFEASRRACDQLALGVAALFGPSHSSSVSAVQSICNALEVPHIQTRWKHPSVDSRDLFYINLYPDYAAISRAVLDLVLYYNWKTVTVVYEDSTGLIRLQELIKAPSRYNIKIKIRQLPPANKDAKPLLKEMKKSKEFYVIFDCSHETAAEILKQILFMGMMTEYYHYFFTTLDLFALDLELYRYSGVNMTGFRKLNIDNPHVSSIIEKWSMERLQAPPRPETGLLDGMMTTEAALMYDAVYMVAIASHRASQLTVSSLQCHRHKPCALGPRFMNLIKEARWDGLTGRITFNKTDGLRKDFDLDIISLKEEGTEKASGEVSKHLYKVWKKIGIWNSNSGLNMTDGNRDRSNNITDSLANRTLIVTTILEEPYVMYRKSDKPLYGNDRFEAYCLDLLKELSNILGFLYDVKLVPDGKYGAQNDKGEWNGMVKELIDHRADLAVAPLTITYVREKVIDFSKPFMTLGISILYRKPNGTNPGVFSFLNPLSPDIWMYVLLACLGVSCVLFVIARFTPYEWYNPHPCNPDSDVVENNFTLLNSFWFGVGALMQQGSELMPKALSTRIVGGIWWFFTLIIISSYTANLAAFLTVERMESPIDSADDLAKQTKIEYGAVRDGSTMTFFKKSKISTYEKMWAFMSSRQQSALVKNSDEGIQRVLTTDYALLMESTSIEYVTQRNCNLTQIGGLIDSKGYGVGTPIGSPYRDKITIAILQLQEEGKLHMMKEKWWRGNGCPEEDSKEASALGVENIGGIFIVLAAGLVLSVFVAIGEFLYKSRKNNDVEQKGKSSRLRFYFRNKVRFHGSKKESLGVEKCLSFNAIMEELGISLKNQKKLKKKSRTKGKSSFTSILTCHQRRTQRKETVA

[4] = Antagonist activity at native AMPA receptor assessed as fDR-VRP reduction of neonatal rat spinal cord motorneurones; format: functional
Summary of the method: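 Neonatal (1-5-day-old, non-anaesthetized) rat hemisected spinal cord. Concentration-response curves for antagonist (5 min applications) on the fast component of the dorsal root-evoked ventral root potential, with 2 mM MgSO4 and 50 µM (R)-AP5 (30 min preincubation) to block NMDA receptors; mean ± SEM, n = 3.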

[5] = target: Glutamate receptor ionotropic, kainate 1 (Homo sapiens) (UniProt P39086); assay: Antagonist activity at human recombinant GLUK5/GLUK2 expressed in HEK293 cells assessed as inhibition of glutamate-stimulated calcium influx by FLIPR assay; format: functional, cell-based
Glutamate receptor ionotropic, kainate 1 (Homo sapiens), sequence (P39086 whole entry): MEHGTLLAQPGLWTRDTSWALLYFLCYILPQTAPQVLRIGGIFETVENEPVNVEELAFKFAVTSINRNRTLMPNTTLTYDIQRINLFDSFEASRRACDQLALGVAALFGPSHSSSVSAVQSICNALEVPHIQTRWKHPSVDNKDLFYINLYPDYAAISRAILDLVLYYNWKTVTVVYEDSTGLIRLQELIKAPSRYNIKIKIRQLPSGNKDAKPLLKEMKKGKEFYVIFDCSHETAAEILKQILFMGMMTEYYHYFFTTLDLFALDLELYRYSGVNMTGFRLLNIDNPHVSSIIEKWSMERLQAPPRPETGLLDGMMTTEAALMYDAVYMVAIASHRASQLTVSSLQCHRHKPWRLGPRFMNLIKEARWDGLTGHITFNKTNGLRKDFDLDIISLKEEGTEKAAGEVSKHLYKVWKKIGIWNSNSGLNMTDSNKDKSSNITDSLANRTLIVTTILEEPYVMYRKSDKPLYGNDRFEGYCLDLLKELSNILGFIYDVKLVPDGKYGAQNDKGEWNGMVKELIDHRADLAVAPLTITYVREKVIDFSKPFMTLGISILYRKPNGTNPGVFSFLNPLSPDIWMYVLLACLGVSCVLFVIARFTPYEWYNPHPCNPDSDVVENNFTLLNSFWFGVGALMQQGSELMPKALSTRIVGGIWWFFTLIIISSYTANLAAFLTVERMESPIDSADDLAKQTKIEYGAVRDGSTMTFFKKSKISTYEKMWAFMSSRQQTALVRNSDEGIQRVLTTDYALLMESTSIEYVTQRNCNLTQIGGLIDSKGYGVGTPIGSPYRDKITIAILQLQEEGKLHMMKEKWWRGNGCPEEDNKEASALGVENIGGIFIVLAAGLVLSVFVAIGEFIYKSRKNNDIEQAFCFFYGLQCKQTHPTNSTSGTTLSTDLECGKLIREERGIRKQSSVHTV

[6] = target: Glutamate receptor ionotropic, kainate 2 (Homo sapiens, UniProt Q13002); assay: Antagonist activity at human recombinant GLUK6 expressed in HEK293 cells assessed as inhibition of glutamate-stimulated calcium influx by FLIPR assay; format: functional, cell-based
Glutamate receptor ionotropic, kainate 2, sequence (Q13002 whole entry): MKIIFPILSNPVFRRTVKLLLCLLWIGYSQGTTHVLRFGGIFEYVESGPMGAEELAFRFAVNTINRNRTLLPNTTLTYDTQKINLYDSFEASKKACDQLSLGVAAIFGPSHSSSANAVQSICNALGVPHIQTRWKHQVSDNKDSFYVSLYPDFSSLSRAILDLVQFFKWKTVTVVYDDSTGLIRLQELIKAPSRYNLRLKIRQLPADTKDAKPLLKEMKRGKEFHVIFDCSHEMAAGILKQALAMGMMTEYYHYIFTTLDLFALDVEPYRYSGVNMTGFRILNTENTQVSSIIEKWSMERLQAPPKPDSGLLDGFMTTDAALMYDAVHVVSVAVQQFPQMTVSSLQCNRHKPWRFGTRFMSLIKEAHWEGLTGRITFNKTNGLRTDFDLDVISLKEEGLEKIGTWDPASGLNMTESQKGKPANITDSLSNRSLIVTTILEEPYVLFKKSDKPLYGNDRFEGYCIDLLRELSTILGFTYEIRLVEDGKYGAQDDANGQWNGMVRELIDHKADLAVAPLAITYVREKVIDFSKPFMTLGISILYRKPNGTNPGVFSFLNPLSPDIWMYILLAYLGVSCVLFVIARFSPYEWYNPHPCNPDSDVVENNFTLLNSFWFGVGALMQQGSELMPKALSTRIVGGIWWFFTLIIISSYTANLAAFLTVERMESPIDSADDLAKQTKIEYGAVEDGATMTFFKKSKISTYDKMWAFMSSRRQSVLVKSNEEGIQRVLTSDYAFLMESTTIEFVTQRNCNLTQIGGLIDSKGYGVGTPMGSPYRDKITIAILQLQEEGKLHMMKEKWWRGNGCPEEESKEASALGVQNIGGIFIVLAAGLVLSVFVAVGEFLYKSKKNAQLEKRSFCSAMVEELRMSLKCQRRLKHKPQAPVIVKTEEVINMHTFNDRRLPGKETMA

Glutamate receptor 2 = Glutamate receptor 2 (Homo sapiens, UniProt P42262); assay: Antagonist activity at human recombinant GLUA2-AMPA receptor expressed in HEK293 cells assessed as inhibition of glutamate-stimulated calcium influx by FLIPR assay; format: functional, cell-based
Glutamate receptor 2, sequence (P42262 whole entry): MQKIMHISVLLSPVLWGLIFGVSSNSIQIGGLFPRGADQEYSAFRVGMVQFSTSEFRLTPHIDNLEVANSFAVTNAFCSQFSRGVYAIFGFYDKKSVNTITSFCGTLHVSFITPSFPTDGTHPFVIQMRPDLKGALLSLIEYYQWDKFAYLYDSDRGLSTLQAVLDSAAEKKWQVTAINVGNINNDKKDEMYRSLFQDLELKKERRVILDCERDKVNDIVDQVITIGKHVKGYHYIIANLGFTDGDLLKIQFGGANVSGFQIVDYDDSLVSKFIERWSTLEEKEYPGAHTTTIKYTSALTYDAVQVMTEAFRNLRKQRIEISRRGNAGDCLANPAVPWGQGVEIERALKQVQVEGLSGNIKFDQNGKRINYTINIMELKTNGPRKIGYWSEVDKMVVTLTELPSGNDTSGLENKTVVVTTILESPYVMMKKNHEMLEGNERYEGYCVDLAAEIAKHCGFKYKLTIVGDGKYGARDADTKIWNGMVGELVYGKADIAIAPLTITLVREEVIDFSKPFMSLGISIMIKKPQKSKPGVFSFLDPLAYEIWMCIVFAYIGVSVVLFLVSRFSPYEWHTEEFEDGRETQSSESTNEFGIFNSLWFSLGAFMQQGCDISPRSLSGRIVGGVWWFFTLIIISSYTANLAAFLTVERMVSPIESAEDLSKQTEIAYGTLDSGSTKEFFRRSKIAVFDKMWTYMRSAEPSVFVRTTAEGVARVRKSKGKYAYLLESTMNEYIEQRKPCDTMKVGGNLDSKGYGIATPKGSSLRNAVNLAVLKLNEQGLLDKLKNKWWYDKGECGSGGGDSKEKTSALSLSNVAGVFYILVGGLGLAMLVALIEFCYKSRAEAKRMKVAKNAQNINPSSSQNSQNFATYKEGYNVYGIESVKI

[7] = target: Glutamate receptor ionotropic, kainate 1 (Homo sapiens) (UniProt P39086); assay: Antagonist activity at human recombinant GLUK5 receptor expressed in HEK293 cells assessed as inhibition of glutamate-stimulated calcium influx by FLIPR assay; format: functional, cell-based
Summary of the method: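 Human GLUK5(Q) cells (Bmax of [3H]kainate binding 1.7 pmol/mg) loaded with calcium dye and read on FLIPR. Kb derived from IC50 by Cheng-Prusoff. Mean ± SEM, n = 3.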

[8] = Activity at native AMPA receptor assessed as antagonism of (S)-5-fluoriwillardiine-induced depolarization of neonatal rat spinal cord motorneurones; format: functional
[9] = target: Metabotropic glutamate receptor 1 (Rattus norvegicus) (UniProt P23385); assay: Antagonist activity at mGlu1 receptor assessed as inhibition of DHPG-induced depolarization of neonatal rat spinal cord motoneurons at 1 uM; format: functional
[10] = target: Metabotropic glutamate receptor 5 (Rattus norvegicus) (UniProt P31424); assay: Antagonist activity at mGlu5 receptor assessed as inhibition of DHPG-induced depolarization of neonatal rat spinal cord motoneurons at 1 uM; format: functional
Metabotropic glutamate receptor 5 (Rattus norvegicus), sequence (P31424 21-1203 limits assumed): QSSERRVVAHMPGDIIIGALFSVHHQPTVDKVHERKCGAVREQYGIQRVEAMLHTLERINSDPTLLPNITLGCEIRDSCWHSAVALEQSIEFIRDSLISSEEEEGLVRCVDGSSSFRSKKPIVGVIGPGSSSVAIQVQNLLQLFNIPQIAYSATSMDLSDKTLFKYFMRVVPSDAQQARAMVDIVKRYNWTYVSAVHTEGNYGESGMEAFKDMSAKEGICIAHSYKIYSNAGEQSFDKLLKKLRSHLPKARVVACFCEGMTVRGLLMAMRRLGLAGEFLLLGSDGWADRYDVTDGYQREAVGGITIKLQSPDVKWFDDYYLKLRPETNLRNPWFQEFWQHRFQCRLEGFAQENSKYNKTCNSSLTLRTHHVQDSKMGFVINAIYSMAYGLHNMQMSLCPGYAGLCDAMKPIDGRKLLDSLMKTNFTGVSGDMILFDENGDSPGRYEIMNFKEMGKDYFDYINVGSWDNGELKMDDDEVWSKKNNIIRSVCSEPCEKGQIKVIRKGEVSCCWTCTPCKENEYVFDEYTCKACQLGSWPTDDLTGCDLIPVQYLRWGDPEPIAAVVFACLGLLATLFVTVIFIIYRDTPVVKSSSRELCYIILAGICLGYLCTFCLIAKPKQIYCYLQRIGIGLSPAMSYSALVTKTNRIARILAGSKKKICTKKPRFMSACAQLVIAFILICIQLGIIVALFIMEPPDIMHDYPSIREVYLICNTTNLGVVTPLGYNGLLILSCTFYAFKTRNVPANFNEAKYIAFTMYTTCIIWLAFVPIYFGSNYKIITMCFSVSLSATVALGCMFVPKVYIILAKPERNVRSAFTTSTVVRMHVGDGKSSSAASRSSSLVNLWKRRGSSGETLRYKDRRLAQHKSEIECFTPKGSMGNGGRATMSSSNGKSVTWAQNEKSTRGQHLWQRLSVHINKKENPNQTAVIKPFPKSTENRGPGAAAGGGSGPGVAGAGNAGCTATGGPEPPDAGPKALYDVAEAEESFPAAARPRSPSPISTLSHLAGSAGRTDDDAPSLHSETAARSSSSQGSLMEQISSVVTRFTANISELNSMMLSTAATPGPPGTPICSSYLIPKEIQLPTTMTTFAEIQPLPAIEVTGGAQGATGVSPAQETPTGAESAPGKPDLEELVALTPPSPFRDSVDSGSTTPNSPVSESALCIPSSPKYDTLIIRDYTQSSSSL

[11] = target: T1, Glutamate NMDA receptor (Rattus norvegicus) (UniProt P35439+Q00959+Q00960+Q00961+Q62645+Q8VHN2+Q9R1M7); assay: Antagonist activity at NMDA receptor assessed as inhibition of NMDA-induced depolarization of neonatal rat spinal cord motoneurons at 1 uM; format: functional
[12] = Antagonist activity at human recombinant GLUK6/GLUK2 expressed in HEK293 cells assessed as inhibition of glutamate-stimulated calcium influx at 100 uM by FLIPR assay; format: functional
[13] = target: Metabotropic glutamate receptor 5 (Rattus norvegicus) (UniProt P31424); assay: Antagonist activity at mGlu5 receptor assessed as inhibition of DHPG-induced depolarization of neonatal rat spinal cord motoneurons at 10 uM; format: functional
[14] = target: T1, Glutamate NMDA receptor (Rattus norvegicus); assay: Antagonist activity at NMDA receptor assessed as inhibition of NMDA-induced depolarization of neonatal rat spinal cord motoneurons at 10 uM; format: functional
[15] = target: Metabotropic glutamate receptor 1 (Rattus norvegicus) (UniProt P23385); assay: Antagonist activity at mGlu1 receptor assessed as inhibition of DHPG-induced depolarization of neonatal rat motoneurons at 10 uM; format: functional

| Compound | IC50 [2] | Kd [3] | IC50 [4] | other results |
| --- | --- | --- | --- | --- |
| NS(=O)(=O)c1cccc2c1c([N+](=O)[O-])cc1nc(O)c(O)nc12 [NBQX] | 135 µM |  |  | IC50 [1]: 28 µM |
| N#Cc1cc2c(cc1[N+](=O)[O-])=NC(=O)C(=O)N=2 |  | 1.38 µM |  |  |
| Cc1cn(C[C@H](N)C(=O)O)c(=O)n(Cc2ccoc2C(=O)O)c1=O |  | 0.08 µM | 25.1 µM |  |
| N[C@@H](Cn1cc(Br)c(=O)n(Cc2ccsc2C(=O)O)c1=O)C(=O)O |  | 0.025 µM | 42.9 µM |  |
| N[C@@H](Cn1ccc(=O)n(Cc2ccsc2C(=O)O)c1=O)C(=O)O | > 100 µM | 0.105 µM | 31.2 µM | Kb [5]: 0.18 µM; IC50 [6]: > 100 µM; Kb [1]: 0.12 µM; IC50 (Glutamate receptor 2): > 100 µM; Kb [7]: 0.12 µM; Kd [8]: 71.4 µM |
| Cc1cn(C[C@H](N)C(=O)O)c(=O)n(Cc2cc(-c3ccccc3)sc2C(=O)O)c1=O | > 100 µM | 0.012 µM | 16.6 µM | Kb [5]: 0.005 µM; IC50 [6]: > 100 µM; Activity [9]: inactive; Activity [10]: inactive; IC50 (Glutamate receptor 2): > 100 µM; Activity [11]: inactive; Kb [7]: 0.007 µM; Kd [8]: 108 µM |
| Cc1cn(C[C@H](N)C(=O)O)c(=O)n(Cc2ccsc2C(=O)O)c1=O | > 100 µM | 0.018 µM | 16.2 µM | Kb [5]: 0.008 µM; IC50 [6]: > 100 µM; inhibition at 100 µM [12]: 27%; Activity [13]: inactive; IC50 (Glutamate receptor 2): > 100 µM; Activity [14]: inactive; Kb [7]: 0.01 µM; Kd [8]: 83.4 µM; Activity [15]: inactive |
| N[C@@H](Cn1ccc(=O)n(Cc2ccccc2C(=O)O)c1=O)C(=O)O | > 300 µM |  | 106 µM | Kb [5]: 1 µM; IC50 [6]: > 300 µM; Kb [1]: 0.8 µM; IC50 (Glutamate receptor 2): > 300 µM; Kb [7]: 0.6 µM |
| N[C@@H](Cn1cc(C(F)(F)F)c(=O)n(Cc2ccsc2C(=O)O)c1=O)C(=O)O |  | 0.055 µM | 55.3 µM |  |
| N[C@@H](Cn1ccc(=O)n(Cc2ccoc2C(=O)O)c1=O)C(=O)O |  | 1.88 µM | 11.7 µM |  |
| Cc1cn(C[C@H](N)C(=O)O)c(=O)n(Cc2c(C(=O)O)sc(Br)c2Br)c1=O |  | 0.01 µM | 2.8 µM |  |
| Cc1cn(C[C@H](N)C(=O)O)c(=O)n(Cc2ccccc2C(=O)O)c1=O |  | 0.023 µM | 51.2 µM |  |
| N[C@@H](Cn1cc(F)c(=O)n(Cc2ccccc2C(=O)O)c1=O)C(=O)O |  | 0.358 µM | 18.5 µM |  |
| N[C@@H](Cn1cc(Br)c(=O)n(Cc2ccccc2C(=O)O)c1=O)C(=O)O |  | 0.102 µM | 63.9 µM |  |
| N[C@@H](Cn1cc(I)c(=O)n(Cc2ccccc2C(=O)O)c1=O)C(=O)O |  |  | 74.1 µM |  |
